Measured values: ChEMBL document CHEMBL1124216, “A novel class of potential central nervous system agents. 3-Phenyl-2-(1-piperazinyl)-5H-1-benzazepines” (1988)

Assays:
Type in all cases: functional
[1] = tested on: Canis familiaris; assay: Inhibition of apomorphine induced emesis in dogs at 2 mg/kg of dose.; details: Canis lupus familiaris
How it was run: (§1)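 Beagle dogs (10-15 kg), groups of three, given compound po in a gelatin capsule; 2 h later apomorphine hydrochloride 0.3 mg/kg sc. Vomiting counted for 1 h; mean inhibition as percent of control. ED50 is the dose giving 50% inhibition of emesis, by Litchfield-Wilcoxon.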

[2] = tested on: Canis familiaris; assay: Inhibition of apomorphine induced emesis in dogs when administered perorally; details: Canis lupus familiaris, po; how it was run: as §1
[3] = tested on: Mus musculus; assay: Antiexploratory activity (EXPL) of mice determined by an antimex activity meter, 10 mg/kg of dose was administered perorally; details: route oral
How it was run: (§2)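 Male Std-ddY mice (20-25 g), five per dose, given compound orally in 0.5% aqueous tragacanth. Two hours later each mouse was placed in the activity-meter cage and locomotor activity was counted for 3 min. Suppression is expressed as percent inhibition of control. ED50 (dose giving 50% inhibition) calculated by Litchfield-Wilcoxon.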

[4] = tested on: Mus musculus; assay: Inhibition of conditioned avoidance response in mice when administered perorally; details: po
How it was run: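 One-way active avoidance in male Std-ddY mice in a dark/light two-compartment box. Mice trained to move to the lit side on a warning stimulus to escape floor shock; groups of 10 avoiding at >80% in 10 trials. Compound po in 0.5% tragacanth. ED50 is the dose halving avoidance rate (Litchfield-Wilcoxon).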

[5] = tested on: Mus musculus; assay: Concentration of compound that causes catalepsy in the mice when administered perorally; details: po
How it was run: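 Male Std-ddY mice were dosed orally, vehicle 0.5% aqueous tragacanth. At 2 h, forepaws were placed on a rod 4.5 cm high. Failure to remove the paws within 30 s in three successive trials was scored cataleptic. ED50 was the dose giving catalepsy in 50% of mice (Litchfield-Wilcoxon).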

[6] = tested on: Mus musculus; assay: Concentration of compound that causes ptosis in the mice when administered perorally; details: po
How it was run: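 Five male Std-ddY mice per group were dosed orally in 0.5% aqueous tragacanth. At 2 h, eyelid closure was scored macroscopically (8 open to 0 fully closed). Group mean scores formed a dose-response curve. ED50 was the dose reducing the mean score to 50%.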

[7] = tested on: Mus musculus; assay: Antiexploratory activity (EXPL) of mice determined by an antimex activity meter, when administered perorally; details: po; how it was run: as §2
[8] = tested on: Mus musculus; assay: (§3) 3,4 -Dihydroxy phenylacetic acid (DOPAC) levels in mouse brain at 10 mg/kg dose.
How it was run: (§4)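 Male Std-ddY mice (20-25 g) dosed orally with compound dissolved or suspended in 0.5% aqueous tragacanth. DOPAC measured fluorometrically after purification by column chromatography on Sephadex G-10 and QAE-Sephadex. Brains from five mice per compound pooled for the determination.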

[9] = tested on: Mus musculus; assay: The homovanillic acid (HVA)levels in mouse brain at 10 mg/kg of dose.
How it was run: (§5)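 Male Std-ddY mice (20-25 g) dosed orally with compound in 0.5% aqueous tragacanth (solution or suspension). Brain homovanillic acid (HVA) determined by a published method. Brains from five mice per compound pooled for one determination.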

[10] = tested on: Mus musculus; assay: The homovanillic acid (HVA)levels in mouse brain at 50 mg/kg of dose.; how it was run: as §5
[11] = tested on: Mus musculus; assay: Antiexploratory activity (EXPL) of mice determined by an antimex activity meter, 50 mg/kg of dose was administered perorally; details: route oral; how it was run: as §2
[12] = tested on: Mus musculus; assay: (§6) 3,4 -Dihydroxy phenylacetic acid (DOPAC) levels in mouse brain at 50 mg/kg dose.; how it was run: as §4
[13] = tested on: Rattus norvegicus; assay: Inhibition of self stimulation response in rats when administered perorally.; details: po
How it was run: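 Male Wistar HLA rats (300-400 g) with chronic electrodes implanted in the lateral posterior hypothalamus; only rats lever-pressing steadily at 50-100/min were used. Compound given po in 0.5% tragacanth. Self-stimulation counted for 10 min before and 2 h after dosing. ED50 is the dose giving ≥50% rate inhibition in 50% of rats (Litchfield-Wilcoxon).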

[14] = tested on: Mus musculus; assay: Antimaximal electroshock seizure (MES) activity in mice after peroral administration of 100 mg/kg of compound; 3/5; details: route oral
[15] = tested on: Mus musculus; assay: Antipentylene tetrazole activity was determined in mice when administered perorally; details: po
How it was run: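 Groups of five male Std-ddY mice received compound orally in 0.5% tragacanth, then pentylenetetrazole 175 mg/kg ip. Blockade of the tonic extensor component scored as anticonvulsant. ED50 was the dose protecting 50% of animals (Litchfield-Wilcoxon).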

[16] = tested on: Mus musculus; assay: Antimaximal electroshock seizure activity was determined in mice when administered perorally; details: po
[17] = tested on: Mus musculus; assay: Antiexploratory activity (EXPL) of mice determined by an antimex activity meter,100 mg/kg of dose was administered perorally; Slight inhibition (31-50%)
[18] = tested on: Mus musculus; assay: Antitremorine activity(TRM) of mice after peroral administration of 100 mg/kg of compound; No inhibition; details: route oral
[19] = tested on: Mus musculus; assay: Antireserpine activity (RES) of mice after peroral administration of 100 mg/kg of compound; No inhibition; details: route oral
[20] = tested on: Mus musculus; assay: Antimaximal electroshock seizure (MES) activity in mice after peroral administration of 100 mg/kg of compound; 0/5; details: route oral
[21] = tested on: Mus musculus; assay: Antiexploratory activity (EXPL) of mice determined by an antimex activity meter, 50 mg/kg of dose was administered perorally; No inhibition; details: route oral
[22] = tested on: Mus musculus; assay: Antitremorine activity(TRM) of mice after peroral administration of 50 mg/kg of compound; No inhibition; details: route oral
[23] = tested on: Canis familiaris; assay: Inhibition of apomorphine induced emesis in dogs at 1 mg/kg of dose.; details: Canis lupus familiaris; how it was run: as §1
[24] = tested on: Mus musculus; assay: as §3; remark: listed apart in the source
How it was run: (§7)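 Male Std-ddY mice, 20-25 g, dosed orally with compound in 0.5% aqueous tragacanth. DOPAC was measured fluorometrically after purification by column chromatography on Sephadex G-10 and QAE-Sephadex. Brains from five mice per compound were pooled for each determination.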

[25] = tested on: Mus musculus; assay: as §6; how it was run: as §7; remark: listed apart in the source
[26] = tested on: Mus musculus; assay: The homovanillic acid (HVA) levels in mouse brain at 10 mg/kg of dose.
How it was run: (§8)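 Mice dosed orally in 0.5% aqueous tragacanth; brains of five mice per compound pooled. Homovanillic acid measured in brain extracts and reported as brain level.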

[27] = tested on: Mus musculus; assay: The homovanillic acid (HVA) levels in mouse brain at 50 mg/kg of dose.; how it was run: as §8
[28] = tested on: Mus musculus; assay: Antiexploratory activity (EXPL) of mice determined by an antimex activity meter, 10 mg/kg of dose was administered perorally; Slight inhibition (31-50%); details: route oral
[29] = tested on: Mus musculus; assay: Exploratory activity of mice determined by an antimex activity meter, 10 mg/kg of dose was administered perorally; details: route oral
[30] = tested on: Mus musculus; assay: Exploratory activity of mice determined by an antimex activity meter, 50 mg/kg of dose was administered perorally; details: Mus musculus, po
How it was run: (§9)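 Male Std-ddY mice (20-25 g), five per dose; compound in 0.5% aqueous tragacanth given orally. Two hours later each mouse placed in an Animex activity meter cage and locomotor activity counted for 3 min. Mean suppression expressed as percent inhibition of control; ED50 by Litchfield-Wilcoxon.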

[31] = tested on: Mus musculus; assay: Antireserpine activity (RES) of mice after peroral administration of 50 mg/kg of compound; No inhibition; details: route oral
[32] = tested on: Mus musculus; assay: Exploratory activity of mice determined by an antimex activity meter, when administered perorally; details: po; how it was run: as §9
[33] = tested on: Mus musculus; assay: Antiexploratory activity (EXPL) of mice determined by an antimex activity meter, 50 mg/kg of dose was administered perorally; potent inhibition; details: route oral
[34] = tested on: Rattus norvegicus; assay: Inhibition of self-stimulation response in rats when administered perorally.; details: po
How it was run: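 Male Wistar HLA rats (300-400 g) with chronic electrodes in the lateral posterior hypothalamus, lever-pressing steadily at 50-100/min. Self-stimulation counted for 10 min before and 2 h after oral dosing. ED50 is the dose causing ≥50% rate inhibition in half the rats (Litchfield-Wilcoxon).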

SMILES: CN(C)CCCN1c2ccccc2Sc2ccc(Cl)cc21 [CHLORPROMAZINE]
- inhibition in vivo at 2 mg/kg [1]: 22.2%
- ED50 [2]: 4.53 mg/kg
- inhibition in vivo at 10 mg/kg [3]: 46.3%
- ED50 [4]: 5.59 mg/kg
- ED50 [5]: 7.81 mg/kg
- ED50 [6]: 24.9 mg/kg
- ED50 [7]: 8.26 mg/kg
- Control % at 10 mg/kg [8]: 232%
- Control % at 10 mg/kg [9]: 203%
- Control % at 50 mg/kg [10]: 304%
- inhibition in vivo at 50 mg/kg [11]: 90.1%
- Control % at 50 mg/kg [12]: 303%
- ED50 [13]: 6.68 mg/kg

SMILES: Cc1ccc2c(c1)CC=C(c1ccccc1)C(N1CCN(CCO)CC1)=N2.O=C(O)/C=C/C(=O)O
- Activity [14]: 3
- ED50 [15]: 39.4 mg/kg
- ED50 [16]: 103 mg/kg
- Inhibition [17]: 31%
- inhibition in vivo at 100 mg/kg [18]: < 30%
- inhibition in vivo at 100 mg/kg [19]: < 30%

SMILES: Cl.OC1CCN(C2=Nc3ccccc3CC=C2c2ccc(F)cc2)CC1
- Activity [20]: 0
- inhibition in vivo at 50 mg/kg [21]: < 30%
- inhibition in vivo at 50 mg/kg [22]: < 30%
- inhibition in vivo at 100 mg/kg [19]: < 30%

SMILES: CN1CCN(C2=Nc3ccccc3CC=C2c2ccc(F)cc2)CC1.Cl.Cl
- inhibition in vivo at 1 mg/kg [23]: 100%
- ED50 [2]: 0.28 mg/kg
- Control [24]: 188%
- Control [25]: 306%
- ED50 [4]: 14.6 mg/kg
- ED50 [5]: 21.5 mg/kg
- ED50 [6]: 61 mg/kg
- Control [26]: 197%
- Control [27]: 400%
- inhibition in vivo at 10 mg/kg [28]: 31%
- inhibition in vivo at 10 mg/kg [29]: 43.3%
- inhibition in vivo at 50 mg/kg [30]: 79.3%
- inhibition in vivo at 50 mg/kg [31]: < 30%
- ED50 [32]: 8.15 mg/kg
- inhibition in vivo at 50 mg/kg [33]: > 70%
- ED50 [34]: 4.05 mg/kg
